Experimental findings from ChEMBL document CHEMBL4433267, “Symmetry-based ligand design and evaluation of small molecule inhibitors of programmed cell death-1/programmed death-ligand 1 interaction” (Bioorg Med Chem Lett, 2019) are described below.

The Kd is a measure of binding affinity in units of concentration. A lower Kd goes with a tighter complex. By EC50 is commonly meant the concentration that produces a half-maximal response.

One assay is filed under the species Homo sapiens. Nature of the assay: Induction of IFN-gamma secretion in human CD4+ T cells in presence of dendritic cells incubated for 7 days by AlphaLISA based mixed lymphocyte reaction assay. The format is functional, cell-based. A digest of the protocol: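 CD4+ T cells were cultured 7 days, either alone or with monocyte-derived dendritic cells, with or without test agent; anti-PD-1 antibody was run as comparator. IFN-γ in culture supernatants was measured as the activation read-out. Mean ± SD is from experiments in triplicate.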
For orientation: Bead proximity is the source of the signal in Alpha formats.

Assay [1] addresses T1, Programmed cell death 1 ligand 1 (Homo sapiens, UniProt Q9NZQ7). Nature of the assay: Induction of Flag-tagged human PDL1 dimerization assessed as shortening of retention time of PD-L1 at 12 uM incubated for 10 mins by size-exclusion chromatography. A general note: In gel filtration, larger molecules generally elute earlier.
Assay [2] has as its target T1, Programmed cell death 1 ligand 1. The experiment in a line: Binding affinity to FC-tagged human PDL1 by SPR assay. A digest of the protocol: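 Surface plasmon resonance against hPD-L1, reported as equilibrium dissociation constant (K_D).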
(In SPR one partner is held on a chip, and binding of the other changes the refractive index at the surface.)

Assay [3] addresses Programmed cell death protein 1/Programmed cell death 1 ligand 1 (Homo sapiens, UniProt Q9NZQ7). The experiment in a line: Inhibition of human PDL1 expressed in CHO-K1 cells co-expressing aAPC assessed as reduction in PDL1 interaction with human PD1 expressed in Jurkat T cells incubated for 18 hrs by Bio-Glo reagent based luminescence assay. The format is cell-based. A digest of the protocol: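 In the PD-1/PD-L1 blockade bioassay, activity is expressed as EC50, with anti-PD-1 antibody as positive control.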

Active and inactive are the calls of the source. The rule behind the calls is not given here.

T1 sequence (Q9NZQ7 whole entry): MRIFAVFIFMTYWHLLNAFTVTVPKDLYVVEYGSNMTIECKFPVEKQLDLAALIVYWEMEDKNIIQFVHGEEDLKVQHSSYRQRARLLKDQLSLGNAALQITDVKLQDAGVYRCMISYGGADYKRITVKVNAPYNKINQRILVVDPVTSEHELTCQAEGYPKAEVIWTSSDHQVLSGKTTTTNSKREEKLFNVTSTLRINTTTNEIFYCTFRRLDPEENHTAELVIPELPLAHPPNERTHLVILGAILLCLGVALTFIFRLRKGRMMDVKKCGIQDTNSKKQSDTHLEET
Sequence of Programmed cell death protein 1/Programmed cell death 1 ligand 1 (Q15116 whole entry): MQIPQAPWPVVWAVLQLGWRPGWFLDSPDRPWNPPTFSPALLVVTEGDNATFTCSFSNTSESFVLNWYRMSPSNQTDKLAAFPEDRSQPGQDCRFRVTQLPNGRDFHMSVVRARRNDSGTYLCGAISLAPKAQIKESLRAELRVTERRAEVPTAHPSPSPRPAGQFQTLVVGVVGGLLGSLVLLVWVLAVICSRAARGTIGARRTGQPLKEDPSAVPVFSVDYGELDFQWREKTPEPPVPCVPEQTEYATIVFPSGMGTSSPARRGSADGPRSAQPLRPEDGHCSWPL
Sequence of Programmed cell death protein 1/Programmed cell death 1 ligand 1 (Q9NZQ7 whole entry): as the sequence (Q9NZQ7 whole entry) above

For the molecule `Cc1c(COc2ccc(CN[C@H](CO)C(=O)O)c(OCc3cncc(C#N)c3)c2)cccc1-c1cccc(COc2ccc(CN[C@H](CO)C(=O)O)c(OCc3cncc(C#N)c3)c2)c1C`, the Activity entry in the assay filed under Homo sapiens is “Dose-dependent effect”. The result in assay [1] was Active. This molecule had a Kd in assay [2] of 0.019 nM. Besides, the EC50 in assay [3] amounted to 1000 nM.
Consider `Cc1c(COc2ccc(CN[C@H](CO)C(=O)O)c(OCc3cncc(C#N)c3)c2)cccc1-c1cccc(COc2ccc(CN[C@H](CO)C(=O)O)c(OCc3cncc(C#N)c3)c2)c1`, for which the Kd in assay [2] turned out to be 0.2 nM. Moreover, the concentration giving a half-maximal response (EC50) in assay [3] is 8400 nM.
On to `Cc1c(COc2ccc(CN[C@H](CO)C(=O)O)cc2)cccc1-c1cccc(COc2ccc(CN[C@H](CO)C(=O)O)c(OCc3cncc(C#N)c3)c2)c1C`, for which, in assay [2], binding was characterised by a dissociation constant (Kd) of 0.29 nM.
As for `Cc1c(COc2ccc(CN[C@H](CO)C(=O)O)c(OCc3cncc(C#N)c3)c2)cccc1-c1ccccc1`, the Kd in assay [2] amounted to 1.1 nM. Also, the EC50 in assay [3] was greater than 30000 nM.
Take `Cc1ccccc1-c1cccc(COc2ccc(CN[C@H](CO)C(=O)O)c(OCc3cncc(C#N)c3)c2)c1C`: binding in assay [2] was put at a Kd of 3 nM.
For `COc1cc(OCc2cccc(-c3cccc(COc4ccc(CN[C@H](CO)C(=O)O)c(OCc5cncc(C#N)c5)c4)c3C)c2C)ccc1CN[C@H](CO)C(=O)O`, binding in assay [2] was characterised by a dissociation constant (Kd) of 0.21 nM. The EC50 in assay [3] was 9500 nM.
`Cc1c(COc2cccc(OCc3cncc(C#N)c3)c2)cccc1-c1cccc(COc2ccc(CN[C@H](CO)C(=O)O)c(OCc3cncc(C#N)c3)c2)c1C` had a dissociation constant (Kd) in assay [2] of 3.7 nM. The EC50 in assay [3] is greater than 100000 nM.
